MBD2 inh: blocks human MBD2 binding to methylated DNA | 370,000 tested, 0.31% active | Q9UBB5 | TR-FRET, MBD2 binding to methylated oligonucleotide | inhibition, % at 4.4 µM; in the data active means inhibition above about 13%
TDP2 absorb: TDP2 (human) inhibition, absorbance primary screen | O95551 | AID 720702 | recombinant TDP2, T5PNP hydrolysis, p-nitrophenol absorbance 415 nm | 370,000 tested, 0.34% active | inhibition, % at 12.8 µM;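 active means inhibition above the mean of all tested compounds plus 3 SD, set per campaign, cut at about 25% in these data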;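 further: 0% = DMSO with enzyme and 100% = buffer with substrate but no TDP2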
Target sequence (O95551 whole entry, looked up): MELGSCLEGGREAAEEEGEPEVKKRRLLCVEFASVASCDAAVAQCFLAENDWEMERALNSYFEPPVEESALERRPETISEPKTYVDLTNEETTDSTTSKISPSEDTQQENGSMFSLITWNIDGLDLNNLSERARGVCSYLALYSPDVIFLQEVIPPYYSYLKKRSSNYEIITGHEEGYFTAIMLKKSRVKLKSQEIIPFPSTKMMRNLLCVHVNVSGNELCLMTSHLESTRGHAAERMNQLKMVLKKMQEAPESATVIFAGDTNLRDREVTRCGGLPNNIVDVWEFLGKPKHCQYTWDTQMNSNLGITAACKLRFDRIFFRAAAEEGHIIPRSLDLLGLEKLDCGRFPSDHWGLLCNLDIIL
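System – recombinant human TDP2 · Amount – 120 nM TDP2 per well · Buffer or medium – Mg2+-containing Tris-HCl buffer, pH 7.5 · Reagent – T5PNP substrate, 5 mM · Dosing – 12.8 µM single point, 1% DMSO · Incubation – 2 h at 37 °C · Measured by – epi absorbance · Read-out basis – percent inhibition · Benchmarks – high control without enzyme, low control DMSO plus TDP2 · Repeats – singlicate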
LEDGF integ inh: blocks HIV-1 LEDGF/p75-dependent DNA integration. TR-FRET IN-LEDGF/p75 DNA integration, Eu/Cy5. inhibition, % at 3.7 µM. 370,000 tested, 0.64% active. AID 743269;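 active means inhibition above the screen-wide mean plus 3 SD, cut at about 13% in these data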;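 further: signal is the Cy5 over europium emission ratio at 671 and 618 nm; 0% = plate median of compound wells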
UHRF1 MBD2 ctr: human UHRF1 methylated DNA binding inhibitors; Q96T88; UHRF1 binding to methylated oligo, TR-FRET; inhibition, % at 4.4 µM; 370,000 tested, 0.75% active; AID 687016; in the data active means inhibition above about 21%;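 further: UHRF1 SRA domain binding a hemimethylated CpG hairpin DNA probe; 0% = median of test compound wells and 100% = reference inhibitor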
* = called active by the depositor. An excerpt weighted towards active compounds, which were near 1.6% of everything screened.

SMILES	MBD2 inh	TDP2 absorb	LEDGF integ inh	UHRF1 MBD2 ctr
O=C1C=C(c2c(O)ccc3ccccc23)c2ccccc2C1=O	-2	19	-2	3
COc1ccccc1Nc1ccc2c(O)cc(S(=O)(=O)O)cc2c1	24*	0	36*	47*
C[C@@H]1CCN(C2CC2)S(=O)(=O)c2ccc(N3CC[C@H](N(C)C)C3)cc2O1	6	5	1	0
CC(O)(CS(=O)(=O)Cc1ccccc1)c1ccc(Cl)cc1 (stereo not drawn)	4	7	-2	-4
CCCCCC1(C(=O)OCC)CC(CSC(=N)N)OC1=O (stereo not drawn)	1	-4	-2	-2
CC(=O)c1cccc(OCc2cc(C(=O)NC3CCN(Cc4ccccc4)CC3)no2)c1	9	-3	-4	21*
CCNS(=O)(=O)c1ccc(NC(=O)Nc2cc(C)ccc2OC)cc1	-1	-10	-1	-1
O=S(=O)(N=C1C=CC(=NS(=O)(=O)c2ccccc2)c2ccccc21)c1ccccc1	-8	7	9	5
COc1cccc(CNC(=O)[C@H]2CCCN2)c1	5	4	0	-3
COC(=O)c1cccc(Cn2ccc3ccc(-c4ccc5ccn(C(=O)c6ccccc6)c5c4)cc32)c1	-4	2	-2	-2
O=C(C1CCCN(S(=O)(=O)c2ccc(F)cc2)C1)N1CCN(Cc2ccccc2)CC1 (stereo not drawn)	-5	2	0	2
COC(=O)C1=C(C)N(Cc2ccccc2C(F)(F)F)C(=NCc2cc(OC)c(OC)c(OC)c2)NC1c1cccc(F)c1 (stereo not drawn)	-1	-3	-2	-2
CCOC(=O)CNC(=O)c1ccc(C#CC2(O)CCCCC2)cc1	-4	10	1	-2
CC(=O)Nc1ccc2oc(-c3ccccc3)nc2c1	2	4	-3	23*
O=C(N/N=C/c1ccc(Cl)cc1)C(=O)N1CCCCCC1	0	12	0	27*
O=C(NNC(=O)c1cccs1)c1ccc([N+](=O)[O-])cc1	-1	-15	3	21*
CC(C)(C)OC(=O)NCc1ccccc1/C=C/S(=O)(=O)NCc1ccccc1	-6	2	-3	-4
Cc1cc(C(=O)COC(=O)c2cccnc2Cl)c(C)n1C	-5	2	35*	0
C[C@@]12C(=O)N(c3ccccc3)C(=O)N1[C@@H]1c3ccccc3OC[C@@H]1[C@H]2c1ccccc1	-1	2	2	1
COc1cccc(C#Cc2ccc3c(c2)O[C@H](CN(C)S(=O)(=O)c2ccccc2F)[C@H](C)CN([C@H](C)CO)S3(=O)=O)c1	-5	-12	7	21*
O=C1NC(c2cccc(C(F)(F)F)c2)c2c(-c3ccccc3)n[nH]c21 (stereo not drawn)	-3	3	1	-3
CCC(CO)Nc1cccc2c1S(=O)(=O)N(Cc1cn(Cc3ccc(C(F)(F)F)cc3)nn1)Cc1ccccc1O2 (stereo not drawn)	7	-2	4	9
O=C1/C(=C/c2ccccc2)SC(=S)N1C1CCS(=O)(=O)C1 (stereo not drawn)	-6	8	1	-2
CN(C)C(=O)c1cc2c(c(-c3cccc(-c4ccccc4F)c3)n1)[C@@H](CCO)N(S(C)(=O)=O)C2	-6	2	-2	92*
Cc1[nH]n(S(=O)(=O)c2ccccc2)c(=O)c1N=Nc1cccc(Cl)c1	5	-15	-6	34*
SMILES	MBD2 inh	TDP2 absorb	LEDGF integ inh	UHRF1 MBD2 ctr
Cc1nc(NC(=O)COC(=O)[C@@H](NC(=O)c2ccco2)C(C)C)c(Cl)cc1Cl	-3	0	-8	42*
Cc1ccc(S(=O)(=O)NC(C)C(c2cccs2)N2CCOCC2)cc1 (stereo not drawn)	-7	3	2	39*
O=S(=O)(O)c1cc(O)c2ccc(Nc3ccccc3)cc2c1	36*	17	32*	64*
Cn1c(Cc2cccs2)nnc1SCC(=O)N1CCCc2ccccc21	3	7	3	3
CC1CN(C2CCN(S(=O)(=O)c3ccc(F)cc3)CC2)CC(C)O1 (stereo not drawn)	0	-9	-2	21*
Cc1cc(C)c2c(=N)c3ccccc3n(CCCCCCCCn3c4ccccc4c(=N)c4c(C)cc(C)nc43)c2n1	28*	-7	-2	41*
COC(=O)c1ccc2nc(-c3ccco3)c(Cc3ccc(C)cc3)n2c1	10	-2	1	23*
O=C(Nc1ccc(F)cc1)N[C@@H]1C[C@@H]2O[C@H](CO)CC[C@@H]2O[C@@H]1CCc1ccc(C2=CCCC2)cc1	3	-4	7	3
Cc1cc(C)cc(NC(=O)c2ccc([N+](=O)[O-])o2)c1	-5	2	3	-2
O=C(c1cc(-c2cccc(O)c2)on1)N1CCOCC1	0	-14	4	2
